Measurements reported in ChEMBL document CHEMBL1138577, “Design, synthesis of 8-alkoxy-5,6-dihydro-[1,2,4]triazino[4,3-a]quinolin-1-ones with anticonvulsant activity” (Eur J Med Chem, 2009).
Activity calls are given as the source filed them. The rule behind the calls is not given here.

Columns and labels:
Mus musculus [1] = organism: Mus musculus; test: Protective index, ratio of TD50 for neurotoxicity in C57B/6 mouse to ED50 for anticonvulsant activity in C57B/6 mouse; type: functional
In short: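 PI computed as TD50 (rotarod neurotoxicity) divided by ED50 (MES test), both in ip-dosed C57B/6 mice, compounds in PEG-400, tested 30 min post-dose.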

Mus musculus [2] = test: Anticonvulsant activity in ip dosed C57B/6 mouse assessed as protection against maximal electroshock-induced seizures administered before 30 mins of MES induction; type: functional; conditions: C57B/6, ip, 0.5 h
In short: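 Compound in polyethyleneglycol-400 given ip to C57B/6 mice (18–25 g, 10 per group) over a dose range. 30 min post-dose, 60-Hz alternating current, 50 mA, applied via corneal electrodes for 0.2 s. Protection scored as abolition of hind-leg tonic maximal extension; doses spanning 10–90% protection used to derive ED50.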

[3] = Neurotoxicity in C57B/6 mouse assessed as inability to maintain equilibrium on 1-in diameter rod for 1 min after 30 mins by rotarod test; type: toxicity, organism-based; conditions: in vivo
In short: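 Rotarod neurotoxicity: C57B/6 mice (18–25 g, groups of 10) dosed ip with compound in polyethyleneglycol-400 over a dose range; 30 min later placed on 1-in. knurled rod rotating at 6 rpm for 1 min. Toxicity = failure to keep equilibrium in each of three trials; doses spanning 10–90% used for TD50.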

Mus musculus [4] = test: Anticonvulsant activity in ip dosed C57B/6 mouse assessed as protection against isoniazid-induced seizures administered before 30 mins of isoniazid induction measured for 1 hr; type: functional; conditions: C57B/6, ip
In short: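 Mice (C57B/6, 18–25 g; n=10 per group) dosed ip with compound in PEG-400 at several doses, then challenged 30 min later with isoniazid 250 mg/kg ip, a dose convulsing all naïve animals. Housed singly and watched 1 h for tonic convulsions; ED50 = dose preventing them in 50% of animals.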

Mus musculus [5] = test: Anticonvulsant activity in ip dosed C57B/6 mouse assessed as protection against strychnine-induced seizures administered before 30 mins of strychnine induction measured for 30 mins; type: functional, organism-based
In short: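 C57B/6 mice (18–25 g, groups of 10) received compound ip in polyethyleneglycol-400; 30 min later strychnine chlorhydrate in saline (1.2 mg/mL, 1 mL/kg) given sc, a dose convulsing all naïve animals. Mice observed individually for 30 min.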

Mus musculus [6] = test: Anticonvulsant activity in ip dosed C57B/6 mouse assessed as protection against 3 mercaptopropionic acid-induced seizures administered before 30 mins of 3 mercaptopropionic acid induction measured after 1 hr; type: functional; conditions: C57B/6, ip
In short: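 C57B/6 mice (18–25 g), groups of 10, given test compound ip in polyethyleneglycol-400 across a dose range; 30 min later 3-MP 40 mg/kg in saline injected sc. Endpoint: prevention of tonic convulsions; ED50 calculated as dose protecting 50% of animals.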

Mus musculus [7] = test: Anticonvulsant activity in ip dosed C57B/6 mouse assessed as protection against pentylenetetrazole-induced seizures administered before 30 mins of pentylenetetrazole induction; type: functional; conditions: C57B/6, ip, 0.5 h
In short: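 Pentylenetetrazole 85 mg/kg sc, a dose convulsing 100% of naïve animals, given 30 min after ip compound (PEG-400 vehicle, several doses) to C57B/6 mice, 18–25 g, groups of 10. ED50 calculated as dose preventing tonic convulsions in 50% of animals.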

Mus musculus [8] = test: Anticonvulsant activity in ip dosed C57B/6 mouse assessed as protection against thiosemicarbazide-induced seizures administered before 30 mins of thiosemicarbazide induction measured after 1 hr; type: functional; conditions: C57B/6, ip
In short: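 Thiosemicarbazide 50 mg/kg ip, a dose convulsing 100% of animals, given 30 min after ip test compound (PEG-400, various doses) to C57B/6 mice (18–25 g, n=10/group). Tonic convulsions scored; ED50 calculated as dose preventing them in 50% of treated animals.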

Row | SMILES | ED50 (Mus musculus [2]) [mg/kg] | further results
1 | CCCCCCOc1ccc2c(c1)CCc1nncc(=O)n1-2 | 19.7 | PI (Mus musculus [1]): 4.2; TD50 at 30 min [3]: 82.2 mg/kg
2 | Cc1ccc(COc2ccc3c(c2)CCc2nncc(=O)n2-3)cc1 | 27.4 | –
3 | O=c1cnnc2n1-c1ccc(OCc3ccccc3Cl)cc1CC2 | 13.7 | PI (Mus musculus [1]): 7.7; TD50 at 30 min [3]: 106 mg/kg
4 | CCOc1ccc2c(c1)CCc1nncc(=O)n1-2 | 39.4 | –
5 | CCCCCCCCOc1ccc2c(c1)CCc1nncc(=O)n1-2 | 12.7 | PI (Mus musculus [1]): 7.76; TD50 at 30 min [3]: 98.6 mg/kg
6 | O=C1CCc2cc(OCc3ccccc3)ccc2N1 | 29.6 | –
7 | Cc1nnc2n(c1=O)-c1ccc(OCc3ccccc3)cc1CC2 | > 100 | –
8 | CCCCCCCOc1ccc2c(c1)CCc1nncc(=O)n1-2 | 11.4 | PI (Mus musculus [1]): 10; TD50 at 30 min [3]: 114 mg/kg
9 | CCCCCOc1ccc2c(c1)CCc1nncc(=O)n1-2 | 21.9 | –
10 | O=c1cnnc2n1-c1ccc(OCc3ccccc3)cc1CC2 | 22.8 | –
11 | CCCCCCOc1ccc2c(c1)CCc1nnc(C)c(=O)n1-2 | > 100 | –
12 | CCCOc1ccc2c(c1)CCc1nncc(=O)n1-2 | 32.9 | –
13 | O=c1cnnc2n1-c1ccc(OCc3ccccc3Br)cc1CC2 | 16.4 | PI (Mus musculus [1]): 8; TD50 at 30 min [3]: 132 mg/kg
14 | O=c1cnnc2n1-c1ccc(OCc3cccc(Cl)c3)cc1CC2 | 22.8 | ED50 (Mus musculus [4]): 19.7 mg/kg; ED50 (Mus musculus [5]): inactive; ED50 (Mus musculus [6]): 11.8 mg/kg; ED50 (Mus musculus [7]): 11.3 mg/kg; ED50 (Mus musculus [8]): 15.8 mg/kg
15 | O=c1cnnc2n1-c1ccc(OCc3ccccc3F)cc1CC2 | 23.7 | –
16 | c1ccc(COc2ccc3c(c2)CCc2nncn2-3)cc1 | – | ED50 (Mus musculus [7]): 24 mg/kg
17 | COc1ccc(COc2ccc3c(c2)CCc2nncc(=O)n2-3)cc1OC | 45.6 | –
18 | CCCCOc1ccc2c(c1)CCc1nncc(=O)n1-2 | 22.7 | –
19 | O=c1cnnc2n1-c1ccc(OCc3ccc(F)cc3)cc1CC2 | 38 | –
20 | O=c1cnnc2n1-c1ccc(OCc3c(Cl)cccc3Cl)cc1CC2 | 20.5 | –
21 | NC(=O)N1c2ccccc2C=Cc2ccccc21 [CARBAMAZEPINE] | – | PI (Mus musculus [1]): 6.4; ED50 (Mus musculus [5]): inactive
22 | O=c1cnnc2n1-c1ccc(OCc3cccc(F)c3)cc1CC2 | 31.7 | –
23 | O=c1cnnc2n1-c1ccc(OCc3ccc(Cl)cc3Cl)cc1CC2 | 26.4 | –
24 | CCCCCCCCCCCCOc1ccc2c(c1)CCc1nncc(=O)n1-2 | 54.8 | –
25 | O=c1cnnc2n1-c1ccc(OCc3ccc(Br)cc3)cc1CC2 | 64.2 | –
26 | O=c1cnnc2n1-c1ccc(OCc3ccc(Cl)cc3)cc1CC2 | 32.9 | –
27 | COc1ccc(COc2ccc3c(c2)CCc2nncc(=O)n2-3)cc1 | 56.8 | –
